Reference: ChEMBL document CHEMBL1130749, “Inhibitors of the chymotrypsin-like activity of proteasome based on di- and tri-peptidyl alpha-keto aldehydes (glyoxals)” (Bioorg Med Chem Lett, 1998)
pKi: −log10 of the molar value. Peptide text beside a SMILES is read from it. * marks the point of attachment. Cbz = O=C(OCc1ccccc1)*

Legend:
[1] = target: Proteasome; experiment: Inhibitory constant for the inactivation of the chymotrypsin like activity of proteasome from human red blood corpuscles was determined; type: subcellular
Procedure, shortened: (§1)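 Proteasome isolated from human erythrocytes by a previously described procedure. Its chymotrypsin-like activity was followed by hydrolysis of the fluorogenic substrate Suc-Leu-Leu-Val-Tyr-NHMec. Inhibition was treated as slow-binding, with a fast EI complex forming first and then isomerising to a tight EI*. Ki* was obtained from the final steady-state rates using a rearranged competitive-inhibition equation.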

[2] = test system: Proteasome; experiment: Inhibitory constant for the inactivation of the chymotrypsin like activity of proteasome from human red blood corpuscles was determined; NI means no inhibition; type: subcellular; procedure, shortened: as §1

pKi [1] | Ki [2] | Structure (SMILES)
5.41 | – | CC(C)C[C@H](NC(=O)[C@H](C)NC(=O)OCc1ccccc1)C(=O)C=O
– | Not Active | CC(=O)N[C@@H](C(=O)N[C@@H](CC(C)C)C(=O)N[C@@H](CCCCN)C(=O)C=O)C(C)C
– | Not Active | O=CC(=O)[C@H](Cc1ccccc1)NC(=O)[C@@H]1CCCN1C(=O)OCc1ccccc1
8.43 | – | CC(C)C[C@H](NC(=O)[C@H](CC(C)C)NC(=O)[C@@H](CC(C)C)NC(=O)c1ccccc1)C(=O)C=O
8.51 | – | CC(C)C[C@H](NC(=O)[C@@H](CC(C)C)NC(=O)OCc1ccccc1)C(=O)N[C@@H](Cc1ccc(O)cc1)C(=O)C=O

Further lines, the compound ahead of its results:

Structure (SMILES) | pKi [1] | Ki [2]
CC(C)[C@H](NC(=O)OCc1ccccc1)C(=O)N[C@@H](Cc1ccccc1)C(=O)C=O | 5.69 | –
CC(C)C[C@H](NC(=O)OCc1ccccc1)C(=O)N[C@@H](Cc1ccccc1)C(=O)C=O | 5.85 | –
C[C@H](NC(=O)OCc1ccccc1)C(=O)N[C@@H](Cc1ccccc1)C(=O)C=O | 5.04 | –
CC(=O)N[C@@H](CCCN=C(N)N)C(=O)N[C@@H](CCCN=C(N)N)C(=O)C=O | – | Not Active
CC(C)C[C@@H](C=O)NC(=O)[C@H](CC(C)C)NC(=O)[C@H](CC(C)C)NC(=O)OCc1ccccc1 [MG-132] (Cbz-Leu-Leu-Leu-aldehyde) | 8.40 | –
